High-throughput results from PubChem.
V1R ag counter = activates human V1a receptor in oxytocin agonist counter-screen; P37288; CHO-V1R cells, Fluo-8 calcium fluorescence, agonist mode; 0% DMSO, 100% 3 nM vasopressin; activation, % at 3 µM; 0.25% of 320,000 active;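 active = activation above the mean activation of all tested compounds plus 3 SD, per screening run, cut at about 20% in these data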;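 note: signal is peak over basal fluorescence ratio across a 100 second FLIPR read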
OX1R antag-1 = antagonists of human orexin 1 receptor (OX1R). OX1R-expressing cells, FRET antagonist read-out. 1.8% of 330,000 active. inhibition, % at 6.6 µM. O43613. AID 485270; in the data active = inhibition mostly above about 38%, no sharp cut-off; inactive = mostly below about 40%;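 note: 0% = agonist challenge alone and 100% = reference antagonist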
Target sequence (O43613 whole entry, looked up): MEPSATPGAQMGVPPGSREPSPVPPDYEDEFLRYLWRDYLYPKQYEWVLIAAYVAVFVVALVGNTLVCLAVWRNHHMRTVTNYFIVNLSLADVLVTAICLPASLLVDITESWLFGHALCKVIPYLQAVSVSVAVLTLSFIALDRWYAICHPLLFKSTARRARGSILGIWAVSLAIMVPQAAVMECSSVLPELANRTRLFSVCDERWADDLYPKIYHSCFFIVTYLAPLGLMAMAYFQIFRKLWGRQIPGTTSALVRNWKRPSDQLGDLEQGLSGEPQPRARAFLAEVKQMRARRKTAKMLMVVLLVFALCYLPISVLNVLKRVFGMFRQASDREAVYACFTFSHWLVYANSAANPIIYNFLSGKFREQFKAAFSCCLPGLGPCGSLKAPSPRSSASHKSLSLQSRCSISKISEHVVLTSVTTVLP
OXTR ag = agonists of human oxytocin receptor; activation, % at 3 µM; CHO-OTR cells, Fluo-8 calcium fluorescence; normalized: DMSO 0%, oxytocin 100%; 0.32% of 320,000 active; P30559; AID 2435;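 active = activation above the mean of all tested compounds plus 3 SD, cutoff set per screening run, cut at about 20% in these data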;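 note: peak over basal fluorescence ratio from a 100 s FLIPR kinetic read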
CHO parental Ca = counter-screen: ATP calcium response change in parental CHO cells. parental CHO-K1, ATP-induced calcium, Fluo-8 fluorescence. AID 463079. 0.63% of 330,000 active. inhibition, % at 5.6 µM;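 active = inhibition above that plate's mean sample inhibition plus 3 SD, cut at about 26% in these data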;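 note: 0% = ATP-challenged DMSO wells and 100% = DMSO wells without ATP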
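Material: Parental CHO cells | Reagent: ATP | Compound dosing: Single nominal dose of 5.6 µM per compound | Detection: Intracellular calcium via Fluo-8 no-wash fluorescent dye | Read-out: % inhibition of ATP-induced calcium mobilization | Benchmarks: Low control ATP plus DMSO, high control DMSO only | Replicates: Singlicate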
OX1R antag-2 = antagonists of human orexin 1 receptor | CHO/OX1R cells, Fluo-8 calcium fluorescence, orexin A | 0.43% of 330,000 active | O43613 | inhibition, % at 5 µM | AID 434989;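 active = inhibition above its plate's threshold, mean inhibition of all tested compounds on the plate plus 3 SD, cut at about 37% in these data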;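 note: 0% = orexin A challenge wells and 100% = SB-334867-A antagonist wells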
OXTR potentiator = human OXTR potentiation | CHO-OTR cells, Fluo-8 calcium fluorescence, potentiator mode; 0% = oxytocin EC15, 100% = EC100 | activation, % at 3 µM | 0.061% of 320,000 active | AID 2445;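 active = activation above that plate's cutoff, the mean activation of tested compounds plus 3 SD, cut at about 6.6% in these data, passing the limit was not always enough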;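 note: 100% uses oxytocin at 75 nM as the full agonist control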
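Assay system: CHO cell line stably expressing human OTR | Also added: Oxytocin at about EC15, sub-maximal agonist stimulus | Times: Compound 6 min at room temperature before oxytocin, 100 s read | Measured by: Fluo-8 intracellular calcium fluorescence, ex 470-495, em 515-575 nm | Controls: EC15 oxytocin alone as 0%, 75 nM oxytocin as 100%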
Numbers without * were called inactive; . = not tested or not shown. Shown are actives, neighbours in structure and some others; about 2.6% of the full set was active somewhere.

SMILES	V1R ag counter	OX1R antag-1	OXTR ag	CHO parental Ca	OX1R antag-2	OXTR potentiator
Cc1c(-c2nc(N)nc(Nc3ccccc3F)n2)oc2ccccc12	0.3	38.8*	-0.8	-2.0	-4.7	-7.8
CCc1nnc(NS(=O)(=O)c2ccc(Nc3ccc4nonc4c3[N+](=O)[O-])cc2)s1	-0.5	49.4*	-0.4	-8.2	-19.6	2.9
C/C(=N\NC(=O)c1cc(Br)ccc1O)c1cccc(NC(=O)c2ccccc2F)c1	8.9	59.2*	5.7	-7.7	-14.6	-12.6
COc1ccc(C(=O)Nc2cccnc2Cl)cc1OC	-0.3	13.6	-0.4	-5.5	-6.9	3.3
C[C@@H]1C(=O)OC[C@H]1NC(=O)OCc1ccccc1	0.8	6.7	0.4	-3.4	11.6	3.6
COc1ccc2cc3cc(C(=O)NCC4CCCO4)oc3nc2c1 (centres undefined)	0.9	74.4*	-0.7	-9.8	-4.3	-3.6
Cc1ccsc1/C=N/Nc1ccc(F)cc1F	-0.9	17.7	-1.8	-19.7	-13.9	-13.8
Cc1ccccc1C(=O)NNC(=O)CSc1nc(-c2ccccc2)cc(=O)[nH]1	0.2	18.3	0.2	-8.3	-14.3	4.9
O=C(COc1ncnc2cc([N+](=O)[O-])ccc12)N(CCc1ccccc1)Cc1ccccc1	5.9	11.7	9.1	72.4*	54.0*	-7.0
CCOC(=O)C1CCN(C(=O)C(C)Sc2nnc3ccccn23)CC1 (centres undefined)	1.2	10.6	1.3	1.2	-1.7	-7.3
Cc1ccc(NC(=O)CCn2c(=O)c3cccn3c3ccccc32)c(C)c1	1.8	8.2	0.7	-10.8	-29.6	-12.6
O=[N+]([O-])c1ccc(O)c(/C=N/Nc2ccccn2)c1	0.0	3.2	2.2	86.8*	74.7*	-8.7
C#CCOCCOCCOCCNc1nc(N2CCN(C(=O)CCCCCCCCCCNC(=O)[C@H](CCCCN)n3cc(C[C@@H](C)CC)nn3)CC2)nc(N2CCN(C(=O)CCCCCCCCCCNC(=O)[C@H](CCCN=C(N)N)n3cc(C[C@@H](C)CC)nn3)CC2)n1	1.7	-2.6	1.2	20.4	-2.4	5.3
CCN(CC)S(=O)(=O)c1ccc(NC(=O)c2ccc(N(C)S(C)(=O)=O)cc2)cc1	9.8	17.2	11.7	-12.9	-5.9	-19.6
COc1ccccc1OCCNC(=O)CN(c1cccc(C)c1)S(=O)(=O)c1ccccc1	1.8	71.9*	1.0	-24.6	17.0	-15.9
O=C(Nc1ccncc1)c1ccc2c(c1)C(=O)N(C1CCCCC1)C2=O	9.4	44.9	14.5	51.4*	43.1	-22.7
COCCCNc1c2c3c(cccc3[nH]c1=O)C(=O)c1ccccc1-2	532.9*	55.9*	589.9*	89.3*	95.0*	-10.8
COc1ccc(C2(C)NC(=O)N(CC(=O)Nc3ccc(-c4nc5ccc(C)cc5s4)cc3)C2=O)cc1 (centres undefined)	6.6	6.0	2.6	29.4*	24.8	-19.4
Cc1sc2nc3ccc(N4CCCC4)nn3c(=O)c2c1C	2.1	48.4*	-0.1	0.7	-15.4	-1.3
CCN(C(=O)COC(=O)/C=C/c1cccc(Br)c1)C1CCS(=O)(=O)C1 (centres undefined)	2.3	21.2	0.2	-2.3	-13.4	-7.2
Cc1cccc(-c2noc(CN(C(=O)C(c3ccccc3)c3ccccc3)C(C)C)n2)c1	2.4	42.5*	1.4	69.2*	-9.0	-7.9
CCC(C)(C)NC(=O)c1ccc2c(c1)S(=O)(=O)c1ccccc1C2=O	-0.6	61.5	-2.0	-21.5	-36.8	-5.2
CCOc1cc(CNCCc2ccc(S(N)(=O)=O)cc2)cc(Cl)c1OCc1ccccc1	22.4*	-3.6	36.7*	58.4*	54.9*	-13.6
COc1ccc(NC(=O)COc2ccccc2C(=O)NCC(c2ccccc2)N(C)C)cc1Cl (centres undefined)	8.8	6.0	6.7	-12.1	-4.9	-10.7
O=S(=O)(Nc1ccccc1)c1ccc(Oc2ncc(C(F)(F)F)cc2Cl)cc1	21.8*	46.9*	30.4*	73.3*	88.2*	-24.7
SMILES	V1R ag counter	OX1R antag-1	OXTR ag	CHO parental Ca	OX1R antag-2	OXTR potentiator
Cc1ccc2c(=O)n3c(nc2c1)C(Cc1ccc(O)cc1)NC(=O)c1ccc(Cl)cc1-3 (centres undefined)	1.8	4.4	3.3	-3.3	9.4	-6.3
CCCCN(C(=O)Cc1coc2cc(C)c(C)cc12)c1c(N)n(Cc2ccccc2)c(=O)[nH]c1=O	-0.7	26.6	-1.3	-21.5	-40.6	-10.3
Cc1nc(SCc2nc3c(F)cccc3[nH]2)c2oc3ccccc3c2n1	0.0	32.3	0.6	-15.8	-11.2	5.1
CC(C)n1c(CN(C)Cc2ccccc2)nc2c1c(=O)n(C)c(=O)n2C	9.4	54.1*	12.4	68.9*	15.8	-21.1
Cc1ccc2c(c1)-c1nc3ccccc3cc1C2=NC1CCCCC1	-0.2	52.3	-1.0	-7.1	-2.2	-0.9
C=CCC[C@@H](Cc1ccc(F)cc1)C(=O)OCCNC(=O)[C@H](CC=C)CC(=O)NCCO	-0.5	7.9	-0.5	-8.5	-17.6	-6.2
C/C(=N\NS(=O)(=O)c1ccccc1)c1ccc2c(c1)OCCO2	0.8	16.7	-1.1	-7.5	-14.3	2.6
CN(C)c1ccc2nc3c(=O)[nH]c(=O)nc-3n(CC(O)C(O)C(O)CO)c2c1 (centres undefined)	34.8*	74.0*	22.6*	11.7	15.6	-11.5
C=CCSc1nc(N)c2c(C)c(C)sc2n1	-0.8	46.1*	-2.0	-12.6	-12.8	-6.1
O=[N+]([O-])c1ccc(-c2cnc[nH]2)cc1	-0.4	33.2	-0.3	-7.1	3.4	4.4
N#CC(C#N)=C1C=CC=CN1/C(=C\c1ccco1)C(=O)c1ccc(Cl)cc1	1.9	88.1*	2.2	89.7*	62.5*	-1.3
Cc1cccc(CNS(=O)(=O)c2csc(C(N)=O)c2)c1	1.0	9.7	-0.2	1.0	-8.7	-9.0
Cc1cccc(C(=O)O/N=C2/CC3CCC2(C)C3(C)C)c1 (centres undefined)	1.2	12.6	-2.4	30.7*	-36.6	-11.3
COc1ccc(CCNc2ncnc3sccc23)cc1OC	10.5	58.3	16.9	75.7*	42.4*	-11.7
CSCCC(NC(=O)c1ccc([N+](=O)[O-])cc1Cl)C(=O)OCC(=O)N1CCN(C(C)=O)CC1 (centres undefined)	-0.8	54.9*	1.5	0.5	-2.5	-5.9
COc1ccc(NC(=O)c2cc(-c3ccccc3OC)on2)cc1	-0.5	45.4*	-1.5	-18.2	-0.6	-9.9
O=C(COc1ccc(Cl)cc1Cl)Nc1ccccc1NS(=O)(=O)c1cccs1	6.9	52.1*	5.7	19.5	-10.8	-14.8
O=C(Nc1cccc(Cl)c1)c1cccc(Oc2ccc([N+](=O)[O-])cc2Cl)c1	0.6	41.6	-0.8	10.4	-2.6	-10.3
O=[N+]([O-])c1ccc(Cl)c(S(=O)(=O)Nc2ccc3cn[nH]c3c2)c1	0.8	14.6	1.3	-9.6	-3.1	-3.0
CC[n+]1c(/C=C/c2ccc(OC)c(OC)c2)ccc2ccccc21	1.3	64.8*	2.2	-4.2	-23.2	3.2
COc1ccccc1NC(=O)CNC(=O)c1ccc(Br)o1	1.2	5.6	1.2	-3.3	-5.7	0.7
